Data taken from ChEMBL document CHEMBL1147085, “Metabolism and pharmacokinetics of a novel Src kinase inhibitor TG100435 ([7-(2,6-dichloro-phenyl)-5-methyl-benzo[1,2,4]triazin-3-yl]-[4-(2-pyrrolidin-1-yl-ethoxy)-phenyl]-amine) and its active N-oxide metabolite TG100855 …” (Drug Metab Dispos, 2007).

Experiments:
[1] = AUC (0 to infinity) in BALB/c mouse at 5 mg/kg, iv; format: ADME, organism-based; parameters: time infinity, dose 5 mg/kg, route intravenous; conditions: plasma
Outline: (§1)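 Male BALB/c mice (~25 g); fasted overnight for single p.o. dosing, not fasted for i.v. or i.p. dosing. Composite blood sampling, n=3 per time point: 5, 15, 30 min, 1, 3, 6, 24, 48 hr after i.v. dose; 0.5, 1, 3, 5, 8, 24, 30, 48 hr after p.o. or i.p. dose. Heparinized plasma, both parent and N-oxide measured by LC/MS/MS (MRM 494.2/98.1 and 510.2/98.1); non-compartmental analysis, AUC by linear trapezoidal rule.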

[2] = AUC (0 to infinity) in Sprague-Dawley rat at 5 mg/kg, iv; format: ADME, organism-based; parameters: time infinity, dose 5 mg/kg, route intravenous; conditions: plasma
[3] = Drug level in BALB/c mouse plasma at 5 mg/kg, iv; format: ADME, organism-based; parameters: dose 5 mg/kg, route intravenous; outline: as §1
[4] = Drug level in Sprague-Dawley rat plasma at 5 mg/kg, iv; format: ADME, organism-based; parameters: dose 5 mg/kg, route intravenous
[5] = Half life in BALB/c mouse at 5 mg/kg, iv; format: ADME, organism-based; parameters: dose 5 mg/kg, route intravenous; conditions: in vivo; outline: as §1
[6] = Half life in Sprague-Dawley rat at 5 mg/kg, iv; format: ADME, organism-based; parameters: dose 5 mg/kg, route intravenous; conditions: in vivo
[7] = Volume of distribution in BALB/c mouse at 5 mg/kg, iv; format: ADME, organism-based; parameters: dose 5 mg/kg, route intravenous; conditions: in vivo
[8] = Volume of distribution in Sprague-Dawley rat at 5 mg/kg, iv; format: ADME, organism-based; parameters: dose 5 mg/kg, route intravenous; conditions: in vivo
[9] = Clearance in BALB/c mouse at 5 mg/kg, iv; format: ADME, organism-based; parameters: dose 5 mg/kg, route intravenous; conditions: in vivo; outline: as §1
[10] = Clearance in Sprague-Dawley rat at 5 mg/kg, iv; format: ADME, organism-based; parameters: dose 5 mg/kg, route intravenous; conditions: in vivo
[11] = Cmax in BALB/c mouse at 25 mg/kg, po; format: ADME, organism-based; parameters: dose 25 mg/kg, route oral; conditions: in vivo; outline: as §1
[12] = Half life in Beagle dog at 5 mg/kg, iv; format: ADME, organism-based, Canis lupus familiaris; parameters: dose 5 mg/kg, route intravenous; conditions: in vivo
[13] = AUC (0 to infinity) in Beagle dog at 5 mg/kg, iv; format: ADME, organism-based, Canis lupus familiaris; parameters: time infinity, dose 5 mg/kg, route intravenous; conditions: plasma
[14] = Volume of distribution in Beagle dog at 5 mg/kg, iv; format: ADME, organism-based, Canis lupus familiaris; parameters: dose 5 mg/kg, route intravenous; conditions: in vivo
[15] = Clearance in Beagle dog at 5 mg/kg, iv; format: ADME, organism-based, Canis lupus familiaris; parameters: dose 5 mg/kg, route intravenous; conditions: in vivo
[16] = Cmax in Beagle dog at 25 mg/kg, po; format: ADME, organism-based, Canis lupus familiaris; parameters: dose 25 mg/kg, route oral; conditions: in vivo
[17] = AUC (0 to infinity) in Beagle dog at 25 mg/kg, po; format: ADME, organism-based, Canis lupus familiaris; parameters: time infinity, dose 25 mg/kg, route oral; conditions: plasma
[18] = AUC (0 to last) in Beagle dog at 25 mg/kg, po; format: ADME, organism-based, Canis lupus familiaris; parameters: dose 25 mg/kg, route oral, time 0 - last; conditions: plasma
[19] = Bioavailability in Beagle dog at 25 mg/kg, po; format: ADME, organism-based, Canis lupus familiaris; conditions: in vivo
Canis familiaris = assay: Bioavailability in Beagle dog assessed as AUC of ([7-(2,6-Dichloro-phenyl)-5-methyl-benzo[1,2,4]triazin-3-yl]-{4-[2-(1-pyrrolidin-1-yl-ethoxy)-phenyl]-amine) at 25 mg/kg, po; format: ADME, organism-based, Canis lupus familiaris; conditions: in vivo
[20] = AUC (0 to infinity) in BALB/c mouse at 40 mg/kg, po; format: ADME, organism-based; parameters: time infinity, dose 40 mg/kg, route oral; conditions: plasma; outline: as §1
[21] = AUC (0 to infinity) in Sprague-Dawley rat at 30 mg/kg, po; format: ADME, organism-based; parameters: time infinity, dose 30 mg/kg, route oral; conditions: plasma
[22] = Tmax in Sprague-Dawley rat at 25 mg/kg, po; format: ADME, organism-based; parameters: dose 25 mg/kg, route oral; conditions: in vivo
[23] = AUC (0 to infinity) in BALB/c mouse at 25 mg/kg, po; format: ADME, organism-based; parameters: time infinity, dose 25 mg/kg, route oral; conditions: plasma; outline: as §1
[24] = AUC (0 to infinity) in Sprague-Dawley rat at 25 mg/kg, po; format: ADME, organism-based; parameters: time infinity, dose 25 mg/kg, route oral; conditions: plasma
[25] = AUC (0 to last) in BALB/c mouse at 25 mg/kg, po; format: ADME, organism-based; parameters: time 0 - last, dose 25 mg/kg, route oral; conditions: plasma; outline: as §1
[26] = AUC (0 to last) in Sprague-Dawley rat at 25 mg/kg, po; format: ADME, organism-based; parameters: time 0 - last, dose 25 mg/kg, route oral; conditions: plasma
[27] = Bioavailability in Sprague-Dawley rat at 25 mg/kg, po; format: ADME, organism-based; conditions: in vivo
[28] = Drug level in Beagle dog plasma at 5 mg/kg, iv; format: ADME, organism-based, Canis lupus familiaris; parameters: dose 5 mg/kg, route intravenous

AUC(0-inf) [1]: 4140 ng·h/mL
AUC(0-inf) [2]: 7030 ng·h/mL
C0 [3]: 873 ng/mL
C0 [4]: 1650 ng/mL
half-life [5]: 5.4 h
half-life [6]: 8.9 h
Vd [7]: 9.4 L/kg
Vd [8]: 9.4 L/kg
clearance [9]: 20.1 mL/min/kg
clearance [10]: 12.7 mL/min/kg
Cmax [11]: 618 ng/mL
half-life [12]: 15.1 h
AUC(0-inf) [13]: 5800 ng·h/mL
Vd [14]: 18.7 L/kg
clearance [15]: 14.5 mL/min/kg
Cmax [16]: 102 ng/mL
AUC(0-inf) [17]: 3110 ng·h/mL
AUC(0-t) [18]: 2540 ng·h/mL
bioavailability [19]: 10.7%
AUC (Canis familiaris): 6470 ng·h/mL
AUC(0-inf) [20]: 35100 ng·h/mL
AUC(0-inf) [21]: 8120 ng·h/mL
Tmax [22]: 8 h
AUC(0-inf) [23]: 15300 ng·h/mL
AUC(0-inf) [24]: 8010 ng·h/mL
AUC(0-t) [25]: 15000 ng·h/mL
AUC(0-t) [26]: 7980 ng·h/mL
bioavailability [27]: 23%
C0 [28]: 1660 ng/mL
SMILES: Cc1cc(-c2c(Cl)cccc2Cl)cc2nnc(Nc3ccc(OCCN4CCCC4)cc3)nc12
